Measured values: ChEMBL document CHEMBL1212900, “Falcipain inhibitors: optimization studies of the 2-pyrimidinecarbonitrile lead series” (J Med Chem, 2010)

Key:
[1] = Inhibition of Plasmodium falciparum falcipain-2 expressed in Escherichia coli
Summary of the method: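 Recombinant E. coli-expressed, refolded enzyme at 0.25 nM in 100 mM sodium acetate pH 5.5, 500 μM CHAPS, 10 mM DTT, DMSO ≤1%. Substrate H-D-Val-Leu-Arg-AFC at 30 μM final. Inhibitor dilutions mixed with substrate, enzyme added last; fluorescence followed 1 h at room temperature. IC50 from percent activity versus concentration.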

[2] = Inhibition of Plasmodium falciparum falcipain-3 expressed in Escherichia coli
Summary of the method: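 Refolded recombinant enzyme from E. coli, 2 nM, in 100 mM sodium acetate pH 5.5 with 500 μM CHAPS and 10 mM DTT, DMSO up to 1%. H-D-Val-Leu-Arg-AFC at 150 μM final. Reaction started by enzyme addition; fluorescence monitored 1 h at room temperature. IC50 derived from percent activity plotted against inhibitor concentration.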

[3] = test system: Plasmodium falciparum; test: Antiplasmodial activity against Plasmodium falciparum W2 after 48 hrs; assay type: functional, organism-based; details: W2, 48 h
Summary of the method: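 W2 P. falciparum grown in human erythrocytes, 2% hematocrit, RPMI with 10% human serum or 0.5% AlbuMAX II; sorbitol-synchronized. Serial dilutions from DMSO stocks added at ring stage for 48 h, medium and drug renewed at 24 h. Cells fixed in 1% formaldehyde, stained with YOYO-1, parasitemia counted by flow cytometry; IC50 from percent parasitemia versus untreated controls.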

IC50 [1] [nM] | IC50 [2] [nM] | IC50 [3] [nM] | SMILES
2 | 75 | 193 | CC1OCCC1CN(NC(=O)c1ccc(CN2CCN(C)CC2)cc1)c1nc(C#N)ncc1Br (centres undefined)
1 | 46 | 33 | CC(C)CN(NC(=O)c1cc(CN2CCN(C)CC2)on1)c1nc(C#N)ncc1Br
1 | 107 | 76 | CC(C)CN(NC(=O)c1cc2cc(OCCN3CCNCC3)ccc2o1)c1nc(C#N)ncc1Cl
